Screening results deposited in PubChem by Johns Hopkins Ion Channel Center.
Most compounds without a hit are left out; they make up all but 3.5% or so of the library.
MrgX1 PAM: human MrgX1 positive allosteric modulation, primary screen; Q96LB2; MrgX1-HEK293, Fluo-4 calcium flux, FDSS; stronger effect = higher value; B-score at 10 µM; 310,000 tested, 0.63% active; AID 588675;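 active = plate-corrected calcium response at least 3 library SD above typical, normal starting fluorescence, not activating the receptor alone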;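 note: compound read alongside a low EC10 to EC30 dose of BAM8-22 agonist; peak minus trough fluorescence over baseline measured at the second addition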
Target sequence (Q96LB2 whole entry, looked up): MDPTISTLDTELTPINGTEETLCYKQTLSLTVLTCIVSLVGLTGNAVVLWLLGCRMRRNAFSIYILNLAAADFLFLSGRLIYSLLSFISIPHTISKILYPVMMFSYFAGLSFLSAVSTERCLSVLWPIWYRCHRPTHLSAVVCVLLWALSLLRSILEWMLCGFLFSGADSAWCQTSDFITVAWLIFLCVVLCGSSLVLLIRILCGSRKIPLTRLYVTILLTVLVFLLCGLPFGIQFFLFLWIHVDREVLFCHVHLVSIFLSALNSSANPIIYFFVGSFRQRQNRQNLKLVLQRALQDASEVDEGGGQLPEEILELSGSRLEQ
RGS4 block: human RGS4 inhibition; HEK293 M3R/RGS4 inducible, Fluo-4 calcium flux; stronger effect = higher value; triggered by carbachol at its EC20; 310,000 tested, 0.45% active; B-score at 10 µM; P49798; AID 463165;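 active = B-score, a plate-corrected calcium signal, over three deviations above library mean, with baseline fluorescence within five deviations of library mean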;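 note: RGS4 expression induced by doxycycline in cells with stable M3 receptor; B-score is computed from the integrated fluorescence ratio over baseline after carbachol; higher B-score means a larger calcium signal and so more RGS4 inhibition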
Target sequence (P49798 whole entry, looked up): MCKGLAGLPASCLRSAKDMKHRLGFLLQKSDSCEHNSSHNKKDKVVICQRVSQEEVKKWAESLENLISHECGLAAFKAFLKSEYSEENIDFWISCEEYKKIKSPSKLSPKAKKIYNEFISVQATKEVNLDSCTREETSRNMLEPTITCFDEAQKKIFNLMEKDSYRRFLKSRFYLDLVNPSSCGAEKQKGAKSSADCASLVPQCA
RGS4 pot: RGS4 potentiation or activation; AID 463111; 310,000 tested, 0.92% active; B-score at 10 µM; HEK293 M3R/inducible RGS4, carbachol calcium flux Fluo4; stronger effect = lower value;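 active = B-score of the integrated calcium signal more than 4 SD below the library mean, with starting fluorescence not abnormally high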;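 note: negative B-score means reduced calcium response which marks RGS4 activation or potentiation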
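Also added: carbachol at ECmax as muscarinic agonist stimulus; Assay system: HEK293 cells with stable M3R and inducible RGS4; Timing: overnight RGS4 induction, 30 min dye load 37 °C, 20 min compound RT; Measured by: Fluo4-AM (2 µM) calcium-flux fluorescence, kinetic read.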
MrgX1 antagonist: blocks BAM8-22 activation of human MrgX1 receptor; Q96LB2; MRGX1-HEK293 calcium flux, Fluo-4, BAM8-22 antagonism; stronger effect = lower value; B-score at 10 µM; 310,000 tested, 1.3% active;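 active = calcium-response B-score plate-corrected more than 3 library SD below zero, starting fluorescence within 5 deviations, no agonist response on first addition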;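 note: peak minus trough fluorescence over baseline after final BAM8-22 challenge near maximal dose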
MrgX1 ag: human MrgX1 receptor agonism, primary screen. MrgX1-HEK293 cells, Fluo-4 calcium fluorescence, agonist mode; stronger effect = higher value. 310,000 tested, 0.44% active. B-score at 10 µM. Q96LB2;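 active = calcium response B-score plate-corrected fluorescence ratio at least 3 library SD, with starting fluorescence B-score inside 5 SD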
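Test system: HEK293 cells stably expressing human MrgX1 receptor; amount: 15,000 cells per well; doses: compound delivered in addition one of three; times: overnight plating before 1 h dye loading; detection: Fluo-4 NW calcium-flux fluorescence, kinetic read; read-out basis: B-scored fluorescence response ratio; controls: positive and negative controls per plate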
A number is an active result; 0 = inactive; - = no result given.

SMILES	MrgX1 PAM	RGS4 block	RGS4 pot	MrgX1 antagonist	MrgX1 ag
CC1=Nc2ccccc2/C1=C/c1sc(=N)n(-c2nccs2)c1O	0	0	0	0	46
COc1ccccc1NC(=O)Cn1c(C)nc2c(sc(=S)n2Cc2ccco2)c1=O	0	0	0	0	0
CCN1C(=O)/C(=C\N2CCN(C)CC2)SC1=S	0	0	0	-4.62	0
O=[N+]([O-])c1ccc(N/N=C/c2c[nH]c3ccccc23)cc1	0	0	0	-9.1	0
Cc1c(C)n2c(SCC(=O)N3CCN(c4ccccc4)CC3)nnc2[nH]c1=O	0	0	0	0	0
O=C(NCCCCc1ccccc1)Nc1ccc(F)cc1F	0	0	0	0	0
COc1cccc(C=O)c1OCCCOc1cccc2cccnc12	0	0	0	0	33.3
CC1C2CC(C/C2=N/NC(=O)c2cccs2)C1(C)C (configuration not stated)	8.7	0	0	0	0
CCOC(=O)C1=NN(C(=O)c2cccc(Br)c2)C(O)(C(C)(C)C)C1 (configuration not stated)	0	0	0	0	95.8
COc1cc(CNCc2cccs2)ccc1OCc1cccs1	0	0	0	0	0
CCC1(CC)Cc2ccccc2C(C2=C(O)CC(C)(C)CC2=O)=N1	0	0	0	-4.8	0
Cc1c(C(=O)/C=C/c2cccs2)oc2ccc(F)cc12	0	0	0	-6	0
COc1ccc(-c2nc3ccccn3c2NC2CCCCC2)cc1SC1CCCCC1	0	0	-7.9	0	0
Cc1ccc(C)c(NC(=O)c2ccccc2O)c1	0	0	0	0	0
COc1ccccc1NC(=O)Cn1nc(-c2ccc(Cl)cc2)c2ccccc2c1=O	0	0	0	0	33.8
COc1ccccc1NC(=O)Nc1nc(CC(=O)N2CCN(c3ccccc3F)CC2)cs1	0	0	-7.08	0	0
COc1ccc2oc3cc(C)[n+]([O-])c(-c4ccc(C)cc4)c3c2c1	0	0	0	0	0
CCOC(=O)c1c(N2C(=O)Nc3cc(Cl)c(Cl)cc3N2O)sc2c1CCCCC2	0	-	-	0	50
CCC(=O)c1cn(/C(=C\C(=O)OC(C)(C)C)CCC(OC)OC)cc1CC	0	0	0	0	0
COc1ccc(OCC(=O)N/N=C/c2ccc(OC)c(OC)c2C(=O)O)cc1	0	0	0	0	0
CC1(C)CCC[C@@]2(C)CC=C(C(=O)O)[C@@H]3C[C@]312	0	0	0	0	0
CC(C)C(C(=O)NCC1CCCO1)N(C(=O)CNS(=O)(=O)c1ccccc1)C1CCCCC1 (configuration not stated)	0	0	0	0	0
O=C(CN(C(=O)CNC(=O)c1ccco1)c1ccccc1F)NC1CCCCC1	0	0	0	0	0
CC1CCN(CC(=O)Nc2ccc(N3CCCCCC3)cc2)CC1	0	0	-6.99	0	0
CC(=O)c1sc(NC(=O)c2ccc(Cn3cc(Br)cn3)o2)nc1C	6.54	0	0	0	0
SMILES	MrgX1 PAM	RGS4 block	RGS4 pot	MrgX1 antagonist	MrgX1 ag
Cc1ccc(CNC(=O)c2cc3c(C)nc4ccccc4c3o2)cc1	0	0	0	0	0
Nc1cc(N)c(OCC(F)(F)F)cc1OCC(F)(F)F	0	6.7	0	0	0
CC1=CSC2=NC(=O)/C(=C\c3cccn3-c3ccccc3)C(=N)N12	8.76	0	0	0	0
Cn1c(-c2nonc2N)nc2ccccc21	0	0	0	0	0
Cc1ccc(Cn2nc(C)c(NC(=O)CCCn3nc(C)c([N+](=O)[O-])c3C)c2C)cc1	0	0	0	0	0
CCc1ccc(Nc2n[n+](-c3ccccc3)c(/C=C/c3ccccc3)s2)cc1	7.42	0	0	0	0
Cc1cccc(C(=O)NNC(=S)NC(=O)c2ccccc2)c1	0	0	0	0	186
Cc1ccc(OCC(=O)Nc2cccc(-c3nnc(-c4ccccc4)o3)c2)c(C)c1	0	0	0	0	0
CC(CNC(=O)c1cccs1)c1ccc([N+](=O)[O-])cc1 (configuration not stated)	0	0	0	-4.6	0
COc1ccc2c(c1)CCCN2S(=O)(=O)c1ccc(Cl)cc1	0	0	0	0	0
Cc1cc(/C=C2/C(=N)N3C(=NC2=O)SN=C3S(C)(=O)=O)c(C)n1-c1ccc(F)cc1	18.3	0	0	0	0
CCCCCn1c(N2CCC(Cc3ccccc3)CC2)nc2c1c(=O)[nH]c(=O)n2C	0	0	-8.96	0	0
C/C(=C\C(=O)c1ccc(Br)cc1)Nc1ccc(Cl)cc1	0	0	-7.16	0	0
COC(=O)C[C@H]1c2cc(F)cc(F)c2S(=O)(=O)N1C1CCN(Cc2ccccc2)CC1	0	0	0	0	0
CCN1CCc2c(sc(NC(=O)c3ccc(S(=O)(=O)N(C)c4ccccc4)cc3)c2C(=O)NC)C1	0	0	-7.5	0	59
COc1cc(/C=C2\SC(=S)N(Nc3ccccc3)C2=O)ccc1O	0	0	0	0	0
CCOc1cc(/C=C(/C#N)C(=O)Nc2ccc(O)cc2)cc(Br)c1O	0	0	0	0	62.1
O=C(CO/N=C1\CCCc2nonc21)Nc1ccccc1Cl	14	0	0	0	0
CCOC(=O)/C(C#N)=C/c1cc2cc(C)c(C)cc2nc1Cl	0	0	0	0	0
CCCCCCC(C)n1[nH]c(=O)cc1N (configuration not stated)	0	0	0	0	0
COc1cc(/C=C/c2[nH]c(=O)[nH]c(=O)c2[N+](=O)[O-])cc(OC)c1O	0	0	0	0	0
O=C(OCc1cccc([N+](=O)[O-])c1)c1ccc2ccccc2n1	12	0	0	0	0
O=C(CCNC(=O)C1CCN(S(=O)(=O)c2ccc(F)cc2)CC1)NCc1ccccc1	0	0	0	0	0
O=C(C[n+]1ccccc1)Nc1ccc(Oc2ccccc2)cc1	0	0	-7.64	0	0
O=C(O)C[C@H](O)C[C@H](O)/C=C/c1c(C2CC2)nc2ccccc2c1-c1ccc(F)cc1	-	0	-7.01	-	-
SMILES	MrgX1 PAM	RGS4 block	RGS4 pot	MrgX1 antagonist	MrgX1 ag
COc1ccc([C@@H]2CC=C(C(=O)O)[C@H](c3ccccc3F)N2S(=O)(=O)c2ccc(C)cc2)cc1OC	0	-	-	0	0
Cc1c(N2C(=O)/C(=C\c3ccc(N(C)C)cc3)N(C)C2=S)c(=O)n(-c2ccccc2)n1C	0	-	-	-4.5	0
CN1CCN(CCCOc2ccc(-c3ccccc3)cc2)CC1	0	0	-9.3	0	0
O=C(CCNc1cccc(F)c1)c1cccc([N+](=O)[O-])c1	9.07	0	0	0	0
CCCCCC(O)(CCN1CCCCC1)c1ccc(OCC)cc1 (configuration not stated)	0	0	-8.8	0	0
Cc1ccc(-c2nc3ccc(Cl)cc3c(=O)n2O)cc1	0	0	0	0	37
